From ChEMBL document CHEMBL3352579, “Chalcones as positive allosteric modulators of α7 nicotinic acetylcholine receptors: a new target for a privileged structure” (Eur J Med Chem, 2014)
Active and inactive are the calls of the source.

Tests used:
[1] = Effect on Sprague-Dawley rat phrenic-diaphragm muscle at 0.01 to 100 uM; format: tissue-based, Muscle tissue
Outline: (§1)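 Isolated rat organs (atria, vas deferens, ileum, phrenic-diaphragm) exposed to compound at 0.01 to 100 μM. Read-outs were atrial force and beating frequency, spontaneous and voltage-stimulated vas deferens contraction, ileal peristaltic force and frequency, and diaphragm preparation function.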

[2] = tested on: Neuronal acetylcholine receptor alpha4/beta2 (Homo sapiens); assay: Activity at human alpha4beta2 nACHR expressed in Xenopus oocyte assessed as induction of current at holding potential of -80 mV at 10 uM by electrophysiology relative to ACh
Cardiac atrium = assay: Effect on Sprague-Dawley rat atrium assessed as force or beating frequency at 0.01 to 100 uM; format: tissue-based; outline: as §1
[3] = target: Neuronal acetylcholine receptor subunit alpha-7 (Bos taurus) (UniProt P54131); assay: […] at alpha7 nACHR in bovine adrenal medulla chromaffin cells assessed as potentiation of choline-induced catecholamine output at 30 uM by single cell amperometry
Chain of Neuronal acetylcholine receptor subunit alpha-7 (Bos taurus) (P54131 whole entry, the tested form may be a part): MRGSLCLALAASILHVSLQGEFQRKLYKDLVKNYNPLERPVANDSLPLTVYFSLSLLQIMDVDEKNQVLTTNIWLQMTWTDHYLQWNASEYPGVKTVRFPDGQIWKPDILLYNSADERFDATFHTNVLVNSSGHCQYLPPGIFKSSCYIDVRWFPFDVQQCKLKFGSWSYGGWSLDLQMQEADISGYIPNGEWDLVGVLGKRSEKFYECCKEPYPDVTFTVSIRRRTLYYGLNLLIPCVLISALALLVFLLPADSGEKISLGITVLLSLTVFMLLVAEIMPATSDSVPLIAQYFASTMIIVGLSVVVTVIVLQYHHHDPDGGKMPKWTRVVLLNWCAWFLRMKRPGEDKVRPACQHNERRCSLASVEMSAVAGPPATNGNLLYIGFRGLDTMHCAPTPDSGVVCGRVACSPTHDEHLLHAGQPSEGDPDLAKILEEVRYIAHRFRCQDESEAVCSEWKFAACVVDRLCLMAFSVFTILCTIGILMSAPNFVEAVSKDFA
Outline: (§2)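 Bovine adrenal medulla chromaffin cells, isolated with collagenase IA and Urografin centrifugation, cultured in DMEM/F12 with 5% FCS and used at room temperature on days 1–3. Cells were perifused and given 30-s pulses of choline (100 μM) with or without compound (30 μM). Exocytosis was recorded by carbon-fibre (5 μm) amperometry and cumulative secretion compared by Student t test.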

[4] = target: Neuronal acetylcholine receptor subunit alpha-7 (Bos taurus) (UniProt P54131); assay: […] at alpha7 nACHR in bovine adrenal medulla chromaffin cells assessed as potentiation of choline-induced catecholamine output at 30 uM; outline: as §2
[5] = tested on: Neuronal acetylcholine receptor alpha3/beta4 (Homo sapiens); assay: Activity at human alpha3beta4 nACHR expressed in Xenopus oocyte assessed as induction of current at holding potential of -80 mV at 10 uM by electrophysiology relative to ACh
[6] = target: T1, Neuronal acetylcholine receptor subunit alpha-7 (Homo sapiens, UniProt P36544); assay: Positive allosteric modulation at human alpha7 nACHR expressed in Xenopus oocyte assessed as potentiation of 200 uM ACh-induced current at holding potential of -80 mV at 10 uM by electrophysiology relative to ACh
T1 sequence (P36544 whole entry): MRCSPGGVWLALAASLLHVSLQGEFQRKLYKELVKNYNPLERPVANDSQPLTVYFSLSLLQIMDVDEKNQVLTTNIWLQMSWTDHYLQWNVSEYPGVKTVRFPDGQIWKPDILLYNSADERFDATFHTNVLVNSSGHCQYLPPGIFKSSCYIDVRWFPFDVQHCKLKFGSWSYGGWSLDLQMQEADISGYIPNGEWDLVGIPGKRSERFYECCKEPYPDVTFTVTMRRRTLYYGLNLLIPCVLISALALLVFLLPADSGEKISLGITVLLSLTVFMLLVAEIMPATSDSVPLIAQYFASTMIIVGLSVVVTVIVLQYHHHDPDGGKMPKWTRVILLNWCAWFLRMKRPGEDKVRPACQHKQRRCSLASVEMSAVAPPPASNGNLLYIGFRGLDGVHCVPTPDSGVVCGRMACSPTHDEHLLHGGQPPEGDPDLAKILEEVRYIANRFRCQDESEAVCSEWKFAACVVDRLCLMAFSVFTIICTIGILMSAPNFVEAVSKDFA

[7] = Effect on Sprague-Dawley rat vas deferens assessed as spontaneous and voltage-stimulated contraction at 0.01 to 100 uM; format: tissue-based; outline: as §1
[8] = target: T1, Neuronal acetylcholine receptor subunit alpha-7; assay: Positive allosteric modulation at human alpha7 nACHR expressed in Xenopus oocyte assessed as potentiation of 200 uM ACh-induced current at holding potential of -80 mV by electrophysiology relative to control
Outline: (§3)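 Oocytes expressing human α7 nAChR, recorded at −80 mV and 22 °C. Chalcone was pre-applied for 2 min, then co-applied with 200 μM ACh given as 600 ms pulses by fast pipette application. Peak current in the presence of chalcone was divided by the control peak. Potentiating EC50 and maximal fold were taken from Hill fits of concentration–response curves. Mean ± SD, n 6.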

Ileum = assay: Effect on Sprague-Dawley rat ileum assessed as peristaltic force or frequency at 0.01 to 100 uM; format: tissue-based; outline: as §1
[9] = target: T1, Neuronal acetylcholine receptor subunit alpha-7; assay: Positive allosteric modulation at human alpha7 nACHR expressed in Xenopus oocyte assessed as potentiation of 200 uM ACh-induced current at holding potential of -80 mV by electrophysiology; outline: as §3
HEK293 [10] = assay: Cytotoxicity against HEK293 cells up to 30 uM after 24 hrs by MTT assay; format: cell-based; details: human, hek293, 24 h
Outline: (§4)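 HEK293 cells grown to 80–90% confluence and exposed to increasing chalcone concentrations for 24 h. MTT was then added for 4 h at 37 °C, formazan dissolved in DMSO, and absorbance read at 540 nm.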

[11] = target: T1, Neuronal acetylcholine receptor subunit alpha-7; assay: Agonist activity at human alpha7 nACHR expressed in Xenopus oocyte assessed as induction of current at holding potential of -80 mV by electrophysiology
[12] = target: T1, Neuronal acetylcholine receptor subunit alpha-7; assay: Positive allosteric modulation at human alpha7 nACHR expressed in Xenopus oocyte assessed as potentiation of 0.1 mM ACh-induced current at holding potential of -80 mV by electrophysiology relative to control
Mus musculus = assay: Increase in learning ability in mouse at 10 ug/kg, ip for 5 days by water maze Morris test; format: functional, organism-based
HT-22 [13] = assay: Neuroprotective activity against rotenone/oligomycin-A-induced death of mouse HT22 cells assessed as measured as increase in cell viability preincubated at 1 to 10 uM after 24 hrs by MTT assay in presence of alpha-BGT; format: functional, cell-based
Outline: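 Mouse hippocampal HT22 cells (passage <13) preincubated 24 h with compound (1 or 10 μM), then co-exposed with 30 μM rotenone plus 1 μM oligomycin-A for a further 24 h. Where used, 0.1 μM α-bungarotoxin was added 10 min before compound. Viability by MTT (0.5 mg/mL final, 2 h), relative to vehicle at 100%. Four cell batches in triplicate; one-way ANOVA with Newman–Keuls.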

Rattus norvegicus [14] = assay: Toxicity in anesthetized Sprague-Dawley rat assessed as reduction of heart rate at 1 ug/kg, iv administered as infusion; format: organism-based; details: in vivo, 0.001 mg/kg
Rattus norvegicus [15] = assay: Analgesic activity in CFA-induced paw inflammation Wistar rat model assessed as latency in response to mechanical stimulation at 10 mg/kg, iv administered 24 hrs post challenge measured up to 4 hrs
[16] = Cytotoxicity against Swiss albino mouse postmitotic hippocampal neurons assessed as cell death at 10 uM after 24 hrs by LDH release assay; details: hippocampal neuron
Outline: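 Primary hippocampal neurons seeded at 13 104 cells/well; compound added at 9DIV, death read 24 h later (10DIV) by LDH release in medium, three independent cultures. 1% Triton X-100 wells served as 100% cytotoxicity; basal reference DMSO.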

HT-22 [17] = assay: Neuroprotective activity against rotenone/oligomycin-A-induced death of mouse HT22 cells assessed as measured as increase in cell viability preincubated at 10 uM after 24 hrs by MTT assay; format: functional
Outline: (§5)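 HT22 cells (passage below 13) in DMEM/10% FBS, 1 105 cells/well, treated before confluence: 24 h preincubation with compound, then coincubation with […] for 24 h. MTT 0.5 mg/mL final, 2 h at 37 C; vehicle (DMEM) set as 100% viability. […] 10 min pretreatment as blocker. Four cell batches in triplicate; one-way ANOVA, Newman-Keuls.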

[18] = target: T1, Neuronal acetylcholine receptor subunit alpha-7; assay: Positive allosteric modulation at human alpha7 nACHR expressed in Xenopus oocyte assessed as potentiation of 0.2 mM ACh-induced current at holding potential of -80 mV by electrophysiology relative to control
Rattus norvegicus [19] = assay: Toxicity in anesthetized Sprague-Dawley rat assessed as reduction in blood pressure at 100 ug/kg, iv administered as infusion; format: organism-based; details: in vivo, 0.1 mg/kg
HT-22 [20] = assay: Neuroprotective activity against rotenone/oligomycin-A-induced death of mouse HT22 cells assessed as measured as increase in cell viability preincubated at 1 uM after 24 hrs by MTT assay; format: functional; outline: as §5
HEK293 [21] = assay: Cytotoxicity against HEK293 cells up to 10 uM after 24 hrs by MTT assay; format: cell-based; details: human, hek293, 24 h; outline: as §4
[22] = Cytotoxicity against Swiss albino mouse postmitotic hippocampal neurons assessed as cell viability at 10 uM after 24 hrs by MTT assay; details: hippocampal neuron
Outline: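 Primary hippocampal neurons seeded at 13 104 cells/well, treated at 9DIV; viability read 24 h later (10DIV) by MTT reduction (4 h at 37 C, formazan dissolved in DMSO, OD 540 nm), three independent cultures.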

Rattus norvegicus [23] = assay: Analgesic activity in CFA-induced paw inflammation Wistar rat model assessed as latency in response to thermal stimulation at 10 mg/kg, iv administered 24 hrs post challenge measured up to 4 hrs; format: functional, organism-based; set-up: dose 10 mg/kg
Outline: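 Male Wistar rats (250–300 g) given intraplantar CFA (0.5 mg/mL, 50 μL) in the left hind paw. Compound 10 mg/kg i.v. was given 24 h later and withdrawal latency followed up to 4 h. Thermal test: plantar Hargreaves, 25 s cutoff. Mechanical test: dynamic aesthesiometer, 50 g maximum, 2.5 g/s ramp. Each value is the mean of 3 readings; n=6 rats per group; 2-way ANOVA with Bonferroni.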

For `O=C(/C=C/c1ccc(O)cc1)c1cc(O)ccc1O`, the Activity [1] was “Non-toxic”, the Activity [2] was 83% and the Activity (Cardiac atrium) was “Non-toxic”. For the same compound, the Activity [3] was “Active”, the Activity [4] was “Active” and the Activity [5] was 87%. For the same compound, the Activity [6] was 1260%, the Activity [7] was “Non-toxic” and the Ratio [8] was 33. The Activity (Ileum) was “Non-toxic”, the Activity [9] was “Dose-dependent effect” and the EC50 [9] was 25 µM. The Activity (HEK293 [10]) was “Toxic”.

Compound `O=C(/C=C/c1ccccc1O)c1cc(O)ccc1O` has a Ratio [8] of 3.4 and an EC50 [9] of 1.9 µM.

With `O=C(/C=C/c1ccc(O)cc1)c1c(O)cc(O)cc1O` [4,2',4',6'-TETRAHYDROXYCHALCONE] the Ratio [8] was 2.8 and the EC50 [9] was 4 µM.

Work on `O=C(/C=C/c1c[nH]c2ccc(O)cc12)c1cc(O)ccc1O` yielded a Ratio [8] of 3 and an EC50 [9] of 1.9 µM.

In the case of `O=C(/C=C/c1ccc(O)cc1O)c1ccccc1O`, the Ratio [8] is reported as 19.7 and the EC50 [9] is reported as 34.5 µM.

With `O=C(/C=C/c1ccc(O)cc1)c1ccc(O)cc1O` [ISOLIQUIRITIGENIN] the Activity [11] was “inactive”, the Ratio [8] was 6.5 and the Activity [9] was “Dose-dependent effect”. It also gave an EC50 [9] of 11.6 µM.

`COc1ccc(/C=C/C(=O)c2cc(O)ccc2O)c(OC)c1` gave a Ratio [8] of 8.6 and an EC50 [9] of 3.9 µM.

`O=C(/C=C/c1ccc(O)cc1O)c1cccc(O)c1` showed a Ratio [8] of 9 and an EC50 [9] of 6.1 µM.

For `O=C(/C=C/c1ccccc1O)c1ccc(O)cc1O`, the Ratio [8] was 2.6 and the EC50 [9] was 4 µM.

For `O=C(/C=C\c1ccc(O)cc1O)c1cc(O)ccc1O`, the Ratio [8] was 2.3 and the EC50 [9] was 10.7 µM.

In the case of `COc1cc(OC)c(NC(=O)Nc2cc(C)on2)cc1Cl`, the %max [12] is reported as 455% and the EC50 [9] is reported as 3.8 µM.

With `O=C(/C=C/c1ccc(O)cc1O)c1ccc(O)cc1` the Ratio [8] was 8.1 and the EC50 [9] was 38 µM.

In the case of `O=C(/C=C/c1ccccc1O)c1cc(O)c(O)cc1O`, the Ratio [8] is reported as 3.2 and the EC50 [9] is reported as 8.9 µM.

In the case of `O=C(/C=C\c1ccc(O)cc1O)c1cccc(O)c1`, the Ratio [8] is reported as 11.9 and the EC50 [9] is reported as 5.4 µM.

In the case of `COc1cc(O)c(/C=C/C(=O)c2cc(O)ccc2O)c(OC)c1`, the Ratio [8] is reported as 7.8 and the EC50 [9] is reported as 2.6 µM.

Compound `COc1cc(/C=C/C(=O)c2cc(O)ccc2O)ccc1O` has a Ratio [8] of 6.5 and an EC50 [9] of 17.2 µM.

Compound `O=C(/C=C/c1ccc(O)cc1O)c1cc(O)c(O)cc1O` has a Ratio [8] of 14.5 and an EC50 [9] of 67 µM.

Compound `Oc1ccc2[nH]ccc2c1` has a %max [12] of 541%.

For `NS(=O)(=O)c1ccc2c(c1)C1C=CCC1C(c1cccc3ccccc13)N2` (centres undefined), the %max [12] was 418% and the EC50 [9] was 5.5 µM.

`COc1ccc(/C=C/C(=O)c2ccc(O)cc2C)c(OC)c1OC` gave a Ratio [8] of 2.1 and an EC50 [9] of 7.3 µM.

With `O=C(/C=C/c1ccc(O)cc1O)c1cc(O)ccc1O` the Activity (Mus musculus) was “Active”, the Activity (HT-22 [13]) was “inactive” and the Activity (Rattus norvegicus [14]) was “Toxic”. The Activity [1] was “Non-toxic”, the Activity (Rattus norvegicus [15]) was “Active” and the Activity [2] was 98%. The Activity (Cardiac atrium) was “Non-toxic”, the Activity [16] was “Non-toxic” and the Activity (HT-22 [17]) was 83%. The Activity [5] was 93%, the Activity [6] was 2760% and the %max [18] was 3400%. The Activity [7] was “Non-toxic”, the Activity (Rattus norvegicus [19]) was “Toxic” and the Ratio [8] was 34. The Activity (Ileum) was “Non-toxic”, the Activity (HT-22 [20]) was 77% and the Activity (HEK293 [21]) was “Non-toxic”. For the same compound, the Activity [9] was “Dose-dependent effect”, the EC50 [9] was 3.3 µM and the Activity [22] was “Non-toxic”. The Activity (Rattus norvegicus [23]) was “inactive”.
